Results on 20 molecules are retold here after PubChem BioAssay.

A number with no mark means an inactive call. Inconclusive results are not listed. The source made the active and inactive calls.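 Rule for the calls, unless noted: active = cell viability at or below a set limit in both duplicate runs, the limit being the all-compound median minus 4 SD (cut at about 23% in these data, passing the limit was not always enough); inconclusive = no clear call, values can overlap the other calls; inactive = the rest.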

Experiment [1] in a line: OD615 S. cerevisiae growth inhibition, permissive medium, pilot counter-assay, permissive growth control for S. cerevisiae lifespan shortening project (AID 705;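 active = growth inhibition above 25% in both replicates, a cutoff set 3 SD above the mean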). Conditions: OD615, 24 h, at 10 µM, active compounds read high. In short, it runs like this:
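System: Engineered DeaD yeast | Buffer or medium: SC raffinose/galactose permissive medium | Incubation: Cells pre-grown 4 h, then 24 h compound exposure, 30 °C humidified | Measured by: Absorbance (optical density) at 615 nm | Read-out: Reduction in yeast growth (OD615)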

Experiment [2] can be described thus: Restrictive medium S. cerevisiae growth inhibition, OD615, pilot screen of yeast lifespan reduction project, restrictive growth control (AID 706;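 active = growth inhibition above a set limit, 3 SD over mean compound inhibition, in both replicates, cut at about 43% in these data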;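 note: modified DeaD lifespan yeast strain shifted to restrictive glucose medium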). Conditions: OD615, 48 h, at 10 µM, active compounds read high. The method in brief: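 Material: modified S. cerevisiae; Medium: glucose-based CSMM-D restrictive medium; Compound dosing: one concentration, 10 µM final, 0.25% DMSO; Incubation: 48 h compound exposure at 30 °C; Measured by: OD615.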

The nature of experiment [3]: viability gain of MRP-1-high H69AR cells under doxorubicin, pilot screen, MRP-1 activator project, CellTiter-Glo, duplicate (AID 807;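 active = viability increase at or above a cutoff of the median across tested compounds plus 3 SD, cut at about 8.5% in these data, passing the limit was not always enough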;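 note: compound pretreatment 18-22 h then 72 h combined with doxorubicin; 0% = doxorubicin alone and 100% = vehicle without doxorubicin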). Conditions: H69AR viability with doxorubicin, CellTiter-Glo luminescence; at 10 µM; active compounds read high. For orientation: In ATP-based viability assays light output follows the ATP content of the culture.
The nature of experiment [4]: growth suppression of beta-catenin knockout HCT116, pilot screen, human colon tumor cells (AID 823).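 Note: 0% = wells killed by 20 µM Hyamine and 100% = untreated DMSO cell wells.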 Conditions: CellTiter-Glo, 60 h, at 10 µM, active compounds read low.
The nature of experiment [5]: growth suppression of PTEN-deleted HCT116, pilot screen, cell-based, HCT116 clonal line, CellTiter-Glo (AID 824;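 active = viability at or below 27.92% in each of two runs, the all-compound median minus 4 SD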;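 note: 0% = 20 µM Hyamine control and 100% = vehicle cell control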). Conditions: 60 h, at 10 µM, active compounds read low.
Experiment [6] can be described thus: inhibitors of the yeast RAM network, pilot screen, dse1pr::URA3 reporter, 5-FOA selection (AID 869;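 active = inhibition over a set limit, the all-compound mean plus 3 SD, in both replicate runs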;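 note: 0% = DMSO wells with no growth and 100% = 10 µM 1-NA-PP1 with full growth; RAM network block rescues cells from 5-FOA so hits raise OD615 growth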). Conditions: S. cerevisiae dse1pr::URA3 5-FOA growth, OD615, 2 d; at 10 µM; active compounds read high; strain carries analog-sensitive mutant Cbk1 kinase.

For orientation: viability means a read-out of living cells in per cent, often relative to untreated cells. Broadly, the inhibition is the relative decrease from the control value, in per cent. Turning to `CCOC(=O)C1CCCN(C(=O)CCCn2nc(C)n3c(cc4sccc43)c2=O)C1` (stereo not given), the growth inhibition was -4.78% in experiment [1] and -16.8% in experiment [2]. For the same molecule, the viability increase in experiment [3] is -1.97%. Besides, the viability was 102% in experiment [4] and 94.3% in experiment [5]. The inhibition in experiment [6] is 1.37%.

Regarding `Cc1c(S(=O)(=O)N2CCc3ccccc3C2)c(=O)n(C)c(=O)n1C`, the growth inhibition was -14.9% in experiment [1] and -10.4% in experiment [2]. In experiment [3], the viability increase is -0.16%. In addition, the viability in experiment [4] is 103%; in experiment [5], 97.9%. The inhibition in experiment [6] was 2.17%.

Consider `CCOC(=O)C1CCN(C(=O)Nc2ccc(Cl)cc2)CC1`, for which the results for the growth inhibition in experiment [1] and in experiment [2] were -17.2% and -13.1%, respectively. Besides, the viability increase in experiment [3] was 1.32%. The viability was 96.7% in experiment [4] and 102% in experiment [5]. Besides, in experiment [6], the inhibition was -0.18%.

As to `CN(Cc1ccccc1)c1oc(COc2ccccc2F)nc1C#N`, the results for the growth inhibition in experiment [1] and in experiment [2] were -1.62% and -8.97%, respectively. Besides, the viability increase in experiment [3] is 2.94%. For the same molecule, the viability in experiment [4] was 80.2%; in experiment [5], 80.9%. For the same molecule, in experiment [6], the inhibition was 1.07%.

As for `Brc1ccc(Oc2nnnn2-c2ccccc2)cc1`, the growth inhibition was -5.57% in experiment [1] and -3.68% in experiment [2]. For the same molecule, the viability increase in experiment [3] was 0.29%. Further, the viability in experiment [4] is 95.3%; in experiment [5], 88.9%. In experiment [6], the inhibition was 1.51%.

For `CCCCOc1ccccc1C1NC(=O)NC(C)=C1C(=O)OCCOC` (stereo not given), the growth inhibition in experiment [1] is -16%; in experiment [2], -16.6%. Besides, in experiment [3], the viability increase was -2.89%. Besides, the viability in experiment [4] was 92.9%; in experiment [5], 88.1%. Moreover, the inhibition in experiment [6] is 2.28%.

`O=C(Cn1cc2c(n1)CCCCC2)NCCCN1CCOCC1`: the growth inhibition is -9.29% in experiment [1] and -6.7% in experiment [2]. Further, the viability increase in experiment [3] is 0.92%. Moreover, the viability is 112% in experiment [4] and 99.8% in experiment [5]. Moreover, in experiment [6], the inhibition was 2.08%.

Turning to `O=C(Cn1cc2c(n1)CCCC2)NCc1ccccn1`, the growth inhibition is -2.39% in experiment [1] and 2.25% in experiment [2]. The viability increase in experiment [3] was -0.85%. The viability in experiment [4] was 104%; in experiment [5], 106%. In addition, in experiment [6], the inhibition was 0.72%.

Turning to `Cc1noc(/C=C/N(C)C)c1S(=O)(=O)N1CCCC(C(=O)NCc2cccs2)C1` (stereo not given), the results for the growth inhibition in experiment [1] and in experiment [2] were 2% and -3.34%, respectively. In addition, in experiment [3], the viability increase is 10.6% (active). Further, the results for the viability in experiment [4] and in experiment [5] were 93.2% and 88.5%, respectively. Further, in experiment [6], the inhibition was 0.21%.

As for `CCOC(=O)c1ccccc1NC1c2ccccc2C(=O)N1c1ccc(C)cn1` (stereo not given), the growth inhibition in experiment [1] was -11.3%; in experiment [2] it was 6.58%. Moreover, in experiment [3], the viability increase was -2.23%. Moreover, the viability in experiment [4] was 72.9%; in experiment [5], 79.6%. Moreover, in experiment [6], the inhibition was 2.52%.

As for `C1=C(c2ccccc2)CCN(c2nc3ccccc3n3cnnc23)C1`, the growth inhibition in experiment [1] was -7.88%; in experiment [2], 11.2%. The viability increase in experiment [3] was -3.98%. The viability is 90.4% in experiment [4] and 86.8% in experiment [5]. The inhibition in experiment [6] was 0.34%.

As to `COC(=O)c1ccc2c(c1)N(Cc1ccccc1F)C(=O)c1ccccc1S2=O` (stereo not given), the growth inhibition was -13.9% in experiment [1] and -2.4% in experiment [2]. Further, the viability increase in experiment [3] is -4.03%. Also, the viability in experiment [4] was 75.9%; in experiment [5], 74%. Moreover, the inhibition in experiment [6] was 1.02%.

For `CCOc1ccccc1NC1c2ccccc2C(=O)N1c1ccc(C)cn1` (stereo not given), the growth inhibition in experiment [1] is -14.3%; in experiment [2], 3.06%. The viability increase in experiment [3] was -1.37%. Moreover, the viability was 88.2% in experiment [4] and 88% in experiment [5]. In addition, the inhibition in experiment [6] was 0.395%.

Turning to `CCn1c(C(C)NC(=O)c2cccc(C)c2)nc2ccccc21` (stereo not given), the growth inhibition is -8.83% in experiment [1] and 5.38% in experiment [2]. In addition, the viability increase in experiment [3] was -2.68%. Besides, the values for the viability in experiment [4] and in experiment [5] were 102% and 95.6%, respectively. Also, the inhibition in experiment [6] is 2.54%.

Consider `Cn1c(=O)oc2cc(S(=O)(=O)N3CCC(C(=O)NCC4COc5ccccc5O4)CC3)ccc21` (stereo not given), for which the growth inhibition in experiment [1] is -17.2%; in experiment [2], -19.6%. Further, the viability increase in experiment [3] is 0.66%. The viability is 103% in experiment [4] and 96.8% in experiment [5]. In experiment [6], the inhibition is 3.92%.

For `O=C(CCS(=O)(=O)c1cccc2nonc12)N1CC(=O)N(CCc2ccccc2)C(=O)C1`, the figures for the growth inhibition in experiment [1] and in experiment [2] were -5.67% and -8.59%, respectively. Besides, the viability increase in experiment [3] is -3.51%. For the same molecule, the values for the viability in experiment [4] and in experiment [5] were 95.4% and 92.3%, respectively. Besides, the inhibition in experiment [6] was -0.47%.

On to `COc1ccc(N2CCN(C(=O)CCS(=O)(=O)c3cccc4nsnc34)CC2)cc1`, for which the growth inhibition in experiment [1] is -9.09%; in experiment [2] it was -6.57%. The viability increase in experiment [3] is -2.63%. Further, the viability is 95.7% in experiment [4] and 96.9% in experiment [5]. In experiment [6], the inhibition was 0.895%.

On to `CCC(C)(C(=O)NC1CCCC1)N(C(=O)CNC(C)=O)c1ccc(C)cc1` (stereo not given), for which the growth inhibition in experiment [1] was -1.46%; in experiment [2], -5.89%. Moreover, the viability increase in experiment [3] was -0.57%. For the same molecule, the results for the viability in experiment [4] and in experiment [5] were 94.2% and 96.7%, respectively. In addition, the inhibition in experiment [6] was 2.1%.

Take `CCc1ccccc1S(=O)(=O)Cc1ccc(C(=O)N2CCN(c3ccccc3OC)CC2)o1`: the growth inhibition in experiment [1] is -12.5%; in experiment [2], -21.1%. For the same molecule, the viability increase in experiment [3] was -2.86%. Also, the results for the viability in experiment [4] and in experiment [5] were 37% and 43.5%, respectively. Moreover, the inhibition in experiment [6] was 1.31%.

Take `CCOC(=O)C1Cn2c(nc3c(c2=O)C2(CCCC2)Cc2ccccc2-3)S1` (stereo not given): the results for the growth inhibition in experiment [1] and in experiment [2] were -15.5% and -1.87%, respectively. Further, the viability increase in experiment [3] is -3.9%. For the same molecule, the viability is 84.2% in experiment [4] and 77.4% in experiment [5]. Also, the inhibition in experiment [6] is 2.23%.
